Experimental data from ChEMBL document CHEMBL4257553, “Novel organophosphorus aminopyrimidines as unique structural DNA-targeting membrane active inhibitors towards drug-resistant methicillin-resistant Staphylococcus aureus” (Medchemcomm, 2018).
≈ marks a conversion by molar mass, not a printed value.

Tests used:
Format in all cases: functional
[1] = tested on: Staphylococcus aureus; test: Antibacterial activity against methicillin resistant Staphylococcus aureus after 24 hrs by microbroth dilution method
Method in brief: (§1)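 Tested by CLSI-standard broth microdilution against a panel of eleven bacterial strains, Gram-positive and Gram-negative, including MRSA.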

[2] = tested on: Acinetobacter baumannii; test: Antibacterial activity against Acinetobacter baumannii after 24 hrs by microbroth dilution method; method in brief: as §1
[3] = tested on: Escherichia coli; test: Antibacterial activity against Escherichia coli ATCC 25922 after 24 hrs by microbroth dilution method; settings: ATCC 25922, 24 h; method in brief: as §1
[4] = tested on: Klebsiella pneumoniae; test: Antibacterial activity against Klebsiella pneumoniae after 24 hrs by microbroth dilution method; method in brief: as §1
[5] = tested on: Pseudomonas aeruginosa; test: Antibacterial activity against Pseudomonas aeruginosa ATCC 27853 after 24 hrs by microbroth dilution method; settings: ATCC 27853, 24 h; method in brief: as §1
[6] = tested on: Staphylococcus aureus; test: Antibacterial activity against Staphylococcus aureus ATCC 29213 after 24 hrs by microbroth dilution method; settings: ATCC 29213, 24 h; method in brief: as §1
[7] = tested on: Enterococcus faecalis; test: Antibacterial activity against Enterococcus faecalis after 24 hrs by microbroth dilution method; method in brief: as §1
[8] = tested on: Pseudomonas aeruginosa; test: Antibacterial activity against Pseudomonas aeruginosa after 24 hrs by microbroth dilution method; method in brief: as §1
[9] = tested on: Aspergillus fumigatus; test: Antifungal activity against Aspergillus fumigatus after 24 hrs by microbroth dilution method
[10] = tested on: Staphylococcus aureus; test: Antibacterial activity against Staphylococcus aureus after 24 hrs by microbroth dilution method; method in brief: as §1
[11] = tested on: Staphylococcus aureus; test: Antibacterial activity against Staphylococcus aureus ATCC 25923 after 24 hrs by microbroth dilution method; settings: ATCC 25923, 24 h; method in brief: as §1
[12] = tested on: Aspergillus fumigatus; test: Potency index, ratio of fluconazole MIC to compound MIC for antifungal activity against Aspergillus fumigatus
[13] = tested on: Escherichia coli; test: Antibacterial activity against Escherichia coli after 24 hrs by microbroth dilution method; method in brief: as §1
[14] = tested on: Candida albicans; test: Antifungal activity against Candida albicans ATCC 90023 after 24 hrs by microbroth dilution method; settings: ATCC 90023, 24 h

Which results are given for `CCOP(=O)(OCC)C(Nc1ncccn1)c1cn(CC)c2ccccc12` (stereo not drawn)?
MIC [1]: 4 µg/mL (≈ 10.3 µM); MIC [2]: 64 µg/mL (≈ 165 µM); MIC [3]: 256 µg/mL (≈ 659 µM); MIC [4]: 64 µg/mL (≈ 165 µM); MIC [5]: 128 µg/mL (≈ 330 µM); MIC [6]: 256 µg/mL (≈ 659 µM); MIC [7]: 128 µg/mL (≈ 330 µM); MIC [8]: 256 µg/mL (≈ 659 µM); MIC [9]: > 16 µg/mL; MIC [10]: 64 µg/mL (≈ 165 µM); MIC [11]: 64 µg/mL (≈ 165 µM); Ratio [12]: 16; MIC [13]: 256 µg/mL (≈ 659 µM)

For `CCOP(=O)(OCC)C(Nc1ncccn1)c1ccc(OC)cc1` (stereo not drawn), which MIC [1] is on record?
Its MIC is 256 µg/mL (≈ 729 µM).

What about the MIC [2] of the same compound?
Its MIC is 128 µg/mL (≈ 364 µM).

What about the MIC [3] of the same compound?
The MIC was 256 µg/mL (≈ 729 µM).

And the MIC [4]?
The MIC was 256 µg/mL (≈ 729 µM).

And the MIC [5]?
The MIC was 4 µg/mL (≈ 11.4 µM).

And the MIC [6]?
The MIC was 256 µg/mL (≈ 729 µM).

And the MIC [7]?
The MIC was 64 µg/mL (≈ 182 µM).

What about the MIC [8] of the same compound?
Its MIC is 128 µg/mL (≈ 364 µM).

And the MIC [9]?
Its MIC is greater than 16 µg/mL.

And the MIC [10]?
Its MIC is 256 µg/mL (≈ 729 µM).

What about the MIC [11] of the same compound?
The MIC was 64 µg/mL (≈ 182 µM).

And the Ratio [12]?
The Ratio was 16.

What about the MIC [13] of the same compound?
Its MIC is 256 µg/mL (≈ 729 µM).

For `OC(Cn1cncn1)(Cn1cncn1)c1ccc(F)cc1F` [FLUCONAZOLE], which MIC [9] is on record?
Its MIC is greater than 16 µg/mL.

Which MIC [1] does the source give for `CCCCc1nc(Cl)c(C(Nc2ncccn2)P(=O)(OCC)OCC)n1CC` (stereo not drawn) here?
The MIC was 256 µg/mL (≈ 596 µM).

What about the MIC [2] of the same compound?
The MIC was 256 µg/mL (≈ 596 µM).

And the MIC [3]?
The MIC was 256 µg/mL (≈ 596 µM).

What about the MIC [4] of the same compound?
Its MIC is 128 µg/mL (≈ 298 µM).

What about the MIC [5] of the same compound?
The MIC was 256 µg/mL (≈ 596 µM).

And the MIC [6]?
Its MIC is 256 µg/mL (≈ 596 µM).

What about the MIC [7] of the same compound?
Its MIC is 64 µg/mL (≈ 149 µM).

And the MIC [8]?
The MIC was 256 µg/mL (≈ 596 µM).

And the MIC [9]?
The MIC was greater than 16 µg/mL.

What about the MIC [10] of the same compound?
The MIC was 512 µg/mL (≈ 1190 µM).

And the MIC [11]?
Its MIC is 128 µg/mL (≈ 298 µM).

What about the Ratio [12] of the same compound?
The Ratio was 16.

What about the MIC [13] of the same compound?
The MIC was 256 µg/mL (≈ 596 µM).

With `O=P(O)(O)C(Nc1ncccn1)c1ccc(F)cc1` (stereo not drawn) as the compound, how does the MIC [1] read?
The MIC was 128 µg/mL (≈ 452 µM).

What about the MIC [2] of the same compound?
Its MIC is 256 µg/mL (≈ 904 µM).

What about the MIC [3] of the same compound?
Its MIC is 128 µg/mL (≈ 452 µM).

What about the MIC [4] of the same compound?
The MIC was 256 µg/mL (≈ 904 µM).

And the MIC [5]?
Its MIC is 128 µg/mL (≈ 452 µM).

What about the MIC [6] of the same compound?
The MIC was 256 µg/mL (≈ 904 µM).

What about the MIC [7] of the same compound?
Its MIC is 256 µg/mL (≈ 904 µM).

What about the MIC [8] of the same compound?
The MIC was 256 µg/mL (≈ 904 µM).

And the MIC [9]?
The MIC was greater than 16 µg/mL.

What about the MIC [10] of the same compound?
The MIC was 256 µg/mL (≈ 904 µM).

What about the MIC [11] of the same compound?
The MIC was 128 µg/mL (≈ 452 µM).

And the Ratio [12]?
The Ratio was 16.

What about the MIC [13] of the same compound?
Its MIC is 256 µg/mL (≈ 904 µM).

What does the source list for `CCn1cc(C(=O)O)c(=O)c2cc(F)c(N3CCNCC3)cc21` [NORFLOXACIN]?
MIC [1]: 8 µg/mL (≈ 25.1 µM); MIC [2]: 8 µg/mL (≈ 25.1 µM); MIC [3]: 8 µg/mL (≈ 25.1 µM); MIC [4]: 4 µg/mL (≈ 12.5 µM); MIC [5]: 0.5 µg/mL (≈ 1.57 µM); MIC [6]: 2 µg/mL (≈ 6.26 µM); MIC [7]: 4 µg/mL (≈ 12.5 µM); MIC [8]: 2 µg/mL (≈ 6.26 µM); MIC [10]: 0.5 µg/mL (≈ 1.57 µM); MIC [11]: 1 µg/mL (≈ 3.13 µM); MIC [13]: 16 µg/mL (≈ 50.1 µM)

Which MIC [1] does the source give for `CCOP(=O)(OCC)C(Nc1ncccn1)c1ccc(F)cc1` (stereo not drawn) here?
Its MIC is 256 µg/mL (≈ 754 µM).

And the MIC [2]?
Its MIC is 128 µg/mL (≈ 377 µM).

And the MIC [3]?
The MIC was 256 µg/mL (≈ 754 µM).

And the MIC [4]?
Its MIC is 128 µg/mL (≈ 377 µM).

And the MIC [5]?
Its MIC is 64 µg/mL (≈ 189 µM).

What about the MIC [6] of the same compound?
The MIC was 256 µg/mL (≈ 754 µM).

And the MIC [7]?
The MIC was 64 µg/mL (≈ 189 µM).

And the MIC [8]?
Its MIC is 128 µg/mL (≈ 377 µM).

And the MIC [9]?
The MIC was greater than 16 µg/mL.

And the MIC [10]?
The MIC was 256 µg/mL (≈ 754 µM).

And the MIC [11]?
Its MIC is 64 µg/mL (≈ 189 µM).

What about the Ratio [12] of the same compound?
Its Ratio is 16.

And the MIC [13]?
Its MIC is 256 µg/mL (≈ 754 µM).

With `CCOP(=O)(OCC)C(Nc1ncccn1)c1ccc(Cl)cc1` (stereo not drawn) as the compound, how does the MIC [1] read?
The MIC was 64 µg/mL (≈ 180 µM).

And the MIC [2]?
Its MIC is 128 µg/mL (≈ 360 µM).

And the MIC [14]?
The MIC was 8 µg/mL (≈ 22.5 µM).

What about the MIC [3] of the same compound?
Its MIC is 256 µg/mL (≈ 720 µM).

And the MIC [4]?
The MIC was 128 µg/mL (≈ 360 µM).

And the MIC [5]?
Its MIC is 8 µg/mL (≈ 22.5 µM).

And the MIC [6]?
Its MIC is 256 µg/mL (≈ 720 µM).

And the MIC [7]?
Its MIC is 32 µg/mL (≈ 89.9 µM).

And the MIC [8]?
The MIC was 256 µg/mL (≈ 720 µM).

What about the MIC [9] of the same compound?
Its MIC is greater than 16 µg/mL.

And the MIC [10]?
Its MIC is 256 µg/mL (≈ 720 µM).

What about the MIC [11] of the same compound?
Its MIC is 64 µg/mL (≈ 180 µM).

And the Ratio [12]?
Its Ratio is 16.

And the MIC [13]?
The MIC was 512 µg/mL (≈ 1440 µM).

With `CCOP(=O)(OCC)C(Nc1ncccn1)c1ccc(Cl)cc1Cl` (stereo not drawn) as the compound, how does the MIC [1] read?
Its MIC is 8 µg/mL (≈ 20.5 µM).

And the MIC [2]?
Its MIC is 64 µg/mL (≈ 164 µM).

What about the MIC [14] of the same compound?
Its MIC is 8 µg/mL (≈ 20.5 µM).

What about the MIC [3] of the same compound?
Its MIC is 16 µg/mL (≈ 41 µM).

What about the MIC [4] of the same compound?
Its MIC is 64 µg/mL (≈ 164 µM).

And the MIC [5]?
Its MIC is 8 µg/mL (≈ 20.5 µM).

What about the MIC [6] of the same compound?
Its MIC is 64 µg/mL (≈ 164 µM).

What about the MIC [7] of the same compound?
Its MIC is 32 µg/mL (≈ 82 µM).

And the MIC [8]?
Its MIC is 64 µg/mL (≈ 164 µM).

What about the MIC [9] of the same compound?
Its MIC is greater than 16 µg/mL.

What about the MIC [10] of the same compound?
The MIC was 64 µg/mL (≈ 164 µM).

And the MIC [11]?
The MIC was 8 µg/mL (≈ 20.5 µM).

And the Ratio [12]?
The Ratio was 16.

What about the MIC [13] of the same compound?
Its MIC is 256 µg/mL (≈ 656 µM).

`C#CCn1c(CCCC)nc(Cl)c1C(Nc1ncccn1)P(=O)(OCC)OCC` (stereo not drawn) was tested. Which MIC [1] did it give?
The MIC was 128 µg/mL (≈ 291 µM).

What about the MIC [2] of the same compound?
Its MIC is 128 µg/mL (≈ 291 µM).

And the MIC [3]?
Its MIC is 128 µg/mL (≈ 291 µM).

And the MIC [4]?
The MIC was 256 µg/mL (≈ 582 µM).

What about the MIC [5] of the same compound?
The MIC was 256 µg/mL (≈ 582 µM).

And the MIC [6]?
Its MIC is 256 µg/mL (≈ 582 µM).

And the MIC [7]?
Its MIC is 256 µg/mL (≈ 582 µM).

And the MIC [8]?
The MIC was 256 µg/mL (≈ 582 µM).

And the MIC [9]?
The MIC was greater than 16 µg/mL.

And the MIC [10]?
Its MIC is 64 µg/mL (≈ 145 µM).

And the MIC [11]?
Its MIC is 32 µg/mL (≈ 72.7 µM).

And the Ratio [12]?
The Ratio was 16.

What about the MIC [13] of the same compound?
Its MIC is 256 µg/mL (≈ 582 µM).
